Assay outcomes deposited in PubChem by several laboratories.
PLK1 PBD inh – inhibitors of human Plk1 polo box domain binding. Plk1 PBD phosphopeptide binding, fluorescence polarization. inhibition, %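 (tested at about 20 µM)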. actives 0.13% (n = 97,000); in the data active means inhibition above about 34%, passing the limit was not always enough
Target sequence (P53350 whole entry, looked up, the tested form may be a part): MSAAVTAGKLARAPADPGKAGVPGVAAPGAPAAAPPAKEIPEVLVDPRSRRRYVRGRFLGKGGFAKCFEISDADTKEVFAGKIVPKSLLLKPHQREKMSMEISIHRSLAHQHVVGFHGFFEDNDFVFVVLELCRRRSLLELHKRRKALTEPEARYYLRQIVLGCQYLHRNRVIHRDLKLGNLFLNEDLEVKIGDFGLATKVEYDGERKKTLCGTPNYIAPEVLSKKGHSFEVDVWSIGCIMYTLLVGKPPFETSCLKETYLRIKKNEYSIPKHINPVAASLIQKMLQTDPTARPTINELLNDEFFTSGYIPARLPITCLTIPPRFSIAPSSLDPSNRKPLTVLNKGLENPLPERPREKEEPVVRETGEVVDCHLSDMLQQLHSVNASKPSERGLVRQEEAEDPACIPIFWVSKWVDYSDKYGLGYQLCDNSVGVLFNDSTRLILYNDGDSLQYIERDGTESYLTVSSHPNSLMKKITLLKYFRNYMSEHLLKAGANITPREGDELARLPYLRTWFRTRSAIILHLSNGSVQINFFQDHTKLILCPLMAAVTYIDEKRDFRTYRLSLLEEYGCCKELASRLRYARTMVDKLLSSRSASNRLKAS
EphB4 ephrin blk – blocks human EphB4 binding to ephrin-B2; P54760; EphB4 LBD / TNYL-RAW-Alexa532 peptide, fluorescence polarization; inhibition, % at 7 µM; actives 0.15% (n = 97,000); AID 720;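 active means inhibition above the screen-wide mean inhibition plus 3 SD, cut at about 15% in these data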
HIV Rev-RRE inh – inhibitors of HIV-1 Rev-RRE RNA interaction; AID 704; P05866; actives 0.79% (n = 97,000); Rev peptide-RRE RNA binding, FRET; inhibition, % at 8 µM;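 active means inhibition above the screen-wide mean plus 3 SD, cut at about 35% in these data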
Target sequence (P05866 whole entry, looked up): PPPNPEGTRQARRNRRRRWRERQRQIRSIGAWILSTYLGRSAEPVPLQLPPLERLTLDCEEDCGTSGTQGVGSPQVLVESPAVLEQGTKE
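Test system – labelled RRE RNA duplex and labelled Rev peptide · Reagent – labelled Rev peptide · Doses – one concentration, 8 µM nominal · Incubation – 5 + 15 min at 25 °C · Signal – FRET fluorescence readout · Read-out basis – % inhibition of FRET ratio versus controls · Control set – DMSO wells as 0% and neomycin B wells as 100% inhibition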
LYP inh 2 – blocks human PTPN22 phosphatase activity. inhibition, % at 2 µM. recombinant LYP catalytic domain, DiFMUP fluorescence. actives 0.21% (n = 96,000);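 active means inhibition at 2 µM at or above a set limit, the screen mean plus 3 SD, cut at about 24% in these data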
LYP act – activators of human LYP (PTPN22) phosphatase | Q9Y2R2 | recombinant LYP, DiFMUP fluorescence; 0 = plate median, 100 = signal doubled | activation, % at 2 µM | actives 0.11% (n = 96,000);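 active means activation at 2 µM above a set limit, the mean plus 5 SD, cut at about 37% in these data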
PLK1 inh – PLK1 (human) kinase inhibition; recombinant PLK1 kinase, TR-FRET peptide phosphorylation; inhibition, % at 10 µM; actives 0.53% (n = 97,000);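 active means inhibition of 50% or more in the single-concentration screen; inactive means inhibition below 50%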
PLK1 inh conf – PLK1 (human) kinase inhibition, confirmed; shares compounds with PLK1 inh; recombinant PLK1 kinase, TR-FRET peptide phosphorylation; inhibition, % at 10 µM; actives 20% (n = 210);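 active means inhibition at or above 50% in each of two repeat confirmation tests; inconclusive means one repeat below 50% inhibition, the other above; inactive means both repeats at or below 50% inhibition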
Plk1 interf – interferes with the Plk1 assay readout, not true inhibition. Plk1 TR-FRET assay interference, compound added post-reaction. inhibition (interference), % at 10 µM. AID 756. shares compounds with PLK1 inh. 210 tested, under 10 active;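 active means both duplicate runs show 50% or greater inhibition; inconclusive means only one duplicate run shows over 50% inhibition; inactive means both runs show under 50% inhibition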
PBD redox DR – generates H2O2 by redox cycling, flagging false Plk1 PBD hits; redox cycling H2O2 generation, DTT, counter-screen; AID 876; EC50, µM; shares compounds with PLK1 PBD inh; 120 tested, under 10 active; call rule not given here
Each line names hits and unclear results; the compound was inactive in the other large screens (follow-up assays come after a bar, where shown). Most compounds without a hit are left out; they make up all but 1.8% or so of the library.

Cc1cc2oc(C(=O)N(Cc3ccccc3)C3CCS(=O)(=O)C3)cc(=O)c2cc1Cl (stereo not drawn)	none
CCOC(=O)N1CC=C2C(C#N)=C(N)C(C#N)(C#N)[C@H](c3ccccc3OCC)[C@H]2C1	none
CCn1ccc(C(=O)Nc2ccc(Cl)cn2)n1	PLK1 inh 71.2 (no result: LYP inh 2, LYP act) | PLK1 inh conf inactive | Plk1 interf inactive
OCC(CO)(CO)N=Cc1cc(Br)ccc1O	PLK1 PBD inh 46.8 | PBD redox DR inactive
O=C(NC(NC(=S)Nc1ccc(Cl)cc1Cl)C(Cl)(Cl)Cl)c1cccc([N+](=O)[O-])c1 (stereo not drawn)	PLK1 PBD inh 55.8 | PBD redox DR inactive
O=c1[nH]cc(COCc2ccccc2)c(=O)[nH]1	PLK1 PBD inh 45.9 | PBD redox DR inactive
CC(=O)N(CN1C(=O)c2ccccc2C1=O)c1cccc(C)c1	none
Cn1c(=O)c2c(ncn2CCCc2ccccc2)n(C)c1=O	PLK1 PBD inh 51.4 | PBD redox DR inactive
NS(=O)(=O)c1ccc(Nc2nc(-c3ccc(O)cc3O)cs2)cc1	PLK1 inh 71.6 | PLK1 inh conf inconclusive | Plk1 interf inactive
COc1ccc(C(C)=O)cc1CSc1nnc(-c2ccc(Cl)cc2)n1-c1ccccc1	none
COCCNC(=O)CS(=O)Cc1nc(-c2ccc(OC)cc2)oc1C (stereo not drawn)	PLK1 inh 71.1 (no result: LYP inh 2, LYP act) | PLK1 inh conf inactive | Plk1 interf inactive
COc1nc(N/N=C/c2ccccc2F)nc(N2CCCCC2)n1	none
Cc1c(Cl)c(C(F)(F)F)nn1CC(=O)N1CCSCC1	none
CCn1cnc2sc(C(=O)N3CCN(c4ccc(OC)cc4)CC3)c(C)c2c1=O	PLK1 PBD inh 44.8 | PBD redox DR inactive
Cc1ccc(CNC(=O)c2cc3c(=O)n(C)c4ccccc4c3n2C)cc1	PLK1 PBD inh 62.0 | PBD redox DR inactive
CC(C)N(Cc1cc2ccccc2[nH]c1=O)C(=O)c1cccnc1	PLK1 PBD inh 35.1 | PBD redox DR inactive
CCNC(=O)NC(=O)C(C)OC(=O)c1cccnc1SC (stereo not drawn)	PLK1 PBD inh 50.6 | PBD redox DR inactive
CCn1c(SCC(N)=O)nnc1-c1ccc(S(=O)(=O)N2CCN(C)CC2)cc1	PLK1 PBD inh 44.1 | PBD redox DR inactive
CN1CC(=O)NC1=NC(=O)c1ccc(Cl)c(S(=O)(=O)N2CCCCCC2)c1	none
CC(=O)N(/N=C1\Sc2ccccc2C1=O)c1cccc(C)c1	PLK1 PBD inh 76.7 | PBD redox DR inactive
CCCS(=O)(=O)N1CCCC(C(=O)NCCCN2CCN(c3cccc(Cl)c3)CC2)C1 (stereo not drawn)	none
CCCCN(C)C(=O)c1sc2ncn(CC)c(=O)c2c1C	none
Cn1cc(SCC(=O)Nc2ccc3c(c2)OCCO3)c2ccccc21	PLK1 PBD inh 44.3 | PBD redox DR inactive
CC(=O)N(C(C)=O)C1=C(C#N)C2(CCCCC2)Cc2ccccc21	none
COc1ccc2c(c1)CCc1c(C(=O)NCCCn3ccnc3)noc1-2	none
O=C(O)C1C2C=CC(C2)C1C(=O)Nc1ccc2c(c1)OCCO2 (stereo not drawn)	none
Nc1cc(-c2ccc(Br)cc2)nn1S(=O)(=O)c1cccc2nsnc12	PLK1 PBD inh 47.0 | PBD redox DR inactive
O=C(COC(=O)CCC(=O)c1cccs1)Nc1cc(S(=O)(=O)N2CCOCC2)ccc1Cl	none
Cc1cc(C(=O)CSc2nnc(N)s2)c(C)n1CCc1ccc(Cl)cc1	none
COc1cc(OC)cc(C(=O)NCCCN2CCOCC2)c1	PLK1 PBD inh 52.8 | PBD redox DR inactive
CCOC(=O)C1CCN(C(=O)CN(c2ccc(OC)cc2)S(=O)(=O)c2c(C)nn(C)c2C)CC1	PLK1 inh 73.3 (no result: LYP inh 2, LYP act) | PLK1 inh conf inactive | Plk1 interf inactive
CCCSc1nc(N2CCOCC2)c2c(c1C#N)CCCC2	PLK1 PBD inh 50.6 | PBD redox DR inactive
COc1ccc(-c2nc3c(c(=O)n(C)c(=O)n3C)n2CC2CC(c3ccccc3)=NO2)cc1OC (stereo not drawn)	none
CCN1CCN(CC(=O)Nc2cccc(C)c2C)C(=O)C1=O	none
CCOC(=O)c1c2c(n(C)c1C)C(=O)C(=O)c1ccc(Br)cc1-2	PLK1 PBD inh 116.3 | PBD redox DR 0.614
O=C(O)C1CCCCC1C(=O)Nc1ccc2c(c1)OCCO2 (stereo not drawn)	PLK1 PBD inh 52.0 | PBD redox DR inactive
COc1ccc(Cl)cc1N1C(=O)/C(=C\c2sccc2C)N=C1SCC(=O)NC1CC1	none
CC(C)C1O/C(=N/C(=O)Nc2ccc(Cl)c(Cl)c2)NC1=O (stereo not drawn)	none
O=c1cc(N2CCCCC2)c(-c2ccccc2)nn1Cc1c(Cl)cccc1Cl	none
CCC(Sc1nc2n[nH]c(C)c2c(=N)n1-c1cccc(Cl)c1)C(=O)NCCOC (stereo not drawn)	PLK1 PBD inh 42.8 | PBD redox DR inactive
CCOC(=O)N1CCN(C(=O)CS(=O)Cc2nc(-c3cccc(C)c3)oc2C)CC1 (stereo not drawn)	PLK1 inh 74.7 (no result: LYP inh 2, LYP act) | PLK1 inh conf inactive | Plk1 interf inactive
COc1ccc(N2CCN(C(=O)C3CCCN(S(=O)(=O)c4cccc5cccnc45)C3)CC2)cc1 (stereo not drawn)	none
CN(CC(=O)N1CCN(c2ccccn2)CC1)S(=O)(=O)c1ccccc1	none
O=C(CSc1ncn[nH]1)Nc1ccc(Cl)c(Cl)c1	none
CCC(C)NC(=O)c1ccccc1NC(=O)c1ccc(CSc2ccc(C)cc2)cc1 (stereo not drawn)	none
Cc1cc(NC(=O)COC(=O)C(Nc2ccc(C(F)(F)F)cc2Cl)C(C)C)no1 (stereo not drawn)	none
O=C(COc1ccccc1)Nc1ccc(S(=O)(=O)N2CCOCC2)cc1	PLK1 PBD inh 40.3 | PBD redox DR inactive
COc1ccc2c(c1OC)C(=O)OC2CC(=O)O (stereo not drawn)	PLK1 PBD inh 40.1 | PBD redox DR inactive
CC1CN(C2CC(C)(C)NC(C)(C)C2)CCC1=O (stereo not drawn)	PLK1 PBD inh 53.3 | PBD redox DR inactive
Cn1c(C(=O)NCc2cccs2)cc2c(=O)n(C)c3ccccc3c21	none
COC(=O)CNC(=O)C12CC3(C)CC(C)(CC(C)(C3)C1)C2	PLK1 PBD inh 33.4 | PBD redox DR inactive
ONC(=Nc1ccc(Cl)cc1)c1ccccc1	none (no result: LYP inh 2, LYP act)
CCc1noc(C)c1C(=O)N1CCOCC1	PLK1 PBD inh 40.6 | PBD redox DR inactive
COc1ccc(OC)c(N2C(=O)CC(Cc3ccc(C)cc3)C2=O)c1 (stereo not drawn)	none
